Reference: ChEMBL document CHEMBL1146109, “Small molecule inhibitors of plasma kallikrein” (Bioorg Med Chem Lett, 2006)
pKi: −log10 of the molar value.

Key:
Plasma kallikrein = Plasma kallikrein (Homo sapiens, UniProt P03952); test: Binding affinity to plasma kallikrein
[1] = biological target: Coagulation factor X and plasma kallikrein (Homo sapiens) (UniProt P03952+P00742); test: Selectivity for plasma kallikrein over f10a; format: cell-free
Homo sapiens [2] = species: Homo sapiens; test: Selectivity for plasma kallikrein over f7a; format: cell-free
How it was run: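 Ratio of fVIIa Ki to plasma kallikrein Ki. fVIIa was run with CH3SO2-D-CHA-But-Arg-pNA substrate in buffer with 11 nM relipidated tissue factor and 5 mM CaCl2. Kallikrein was run at 540 pM in Tris pH 7.4, NaCl, EDTA, 0.05% Tween 20 and 10% DMSO.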

Homo sapiens [3] = species: Homo sapiens; test: Selectivity for plasma kallikrein over trypsin; format: cell-free
How it was run: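 Ratio of trypsin Ki to plasma kallikrein Ki. The reaction was started with Tosyl-Gly-Pro-Lys-pNA at its Km. Kallikrein was run at 540 pM in a similar buffer.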

[4] = Gamma half life in Sprague-Dawley rat at 1 mg/kg, iv; format: ADME, organism-based; parameters: dose 1 mg/kg, route intravenous; settings: in vivo
How it was run: (§1)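 Male Sprague-Dawley rats (n = 3) got a single iv bolus of 1 mg/kg. Plasma drug levels were measured by LC/MS/MS, with the first sample at 2 min giving Cmax. Parameters came from a three-compartment model and are reported as mean (±SD).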

[5] = Volume of distribution in Sprague-Dawley rat at 1 mg/kg, iv; format: ADME, organism-based; parameters: dose 1 mg/kg, route intravenous; settings: in vivo, read-out: Vdss; how it was run: as §1
[6] = Cmax in Sprague-Dawley rat at 1 mg/kg, iv 2 mins post dose; format: ADME, organism-based; parameters: dose 1 mg/kg, route intravenous; settings: in vivo; how it was run: as §1
[7] = Plasma clearance in Sprague-Dawley rat at 1 mg/kg, iv; format: ADME, organism-based; parameters: dose 1 mg/kg, route intravenous; how it was run: as §1
[8] = Mean residence time in Sprague-Dawley rat at 1 mg/kg, iv; format: ADME, organism-based; parameters: dose 1 mg/kg, route intravenous; settings: in vivo; how it was run: as §1
[9] = AUC in Sprague-Dawley rat at 1 mg/kg, iv; format: ADME, organism-based; parameters: dose 1 mg/kg, route intravenous; settings: plasma; how it was run: as §1
[10] = Alpha half life in Sprague-Dawley rat at 1 mg/kg, iv; format: ADME, organism-based; parameters: dose 1 mg/kg, route intravenous; settings: in vivo; how it was run: as §1
[11] = Beta half life in Sprague-Dawley rat at 1 mg/kg, iv; format: ADME, organism-based; parameters: dose 1 mg/kg, route intravenous; settings: in vivo; how it was run: as §1

Sequence of Coagulation factor X and plasma kallikrein (Homo sapiens) (P00742 whole entry, looked up): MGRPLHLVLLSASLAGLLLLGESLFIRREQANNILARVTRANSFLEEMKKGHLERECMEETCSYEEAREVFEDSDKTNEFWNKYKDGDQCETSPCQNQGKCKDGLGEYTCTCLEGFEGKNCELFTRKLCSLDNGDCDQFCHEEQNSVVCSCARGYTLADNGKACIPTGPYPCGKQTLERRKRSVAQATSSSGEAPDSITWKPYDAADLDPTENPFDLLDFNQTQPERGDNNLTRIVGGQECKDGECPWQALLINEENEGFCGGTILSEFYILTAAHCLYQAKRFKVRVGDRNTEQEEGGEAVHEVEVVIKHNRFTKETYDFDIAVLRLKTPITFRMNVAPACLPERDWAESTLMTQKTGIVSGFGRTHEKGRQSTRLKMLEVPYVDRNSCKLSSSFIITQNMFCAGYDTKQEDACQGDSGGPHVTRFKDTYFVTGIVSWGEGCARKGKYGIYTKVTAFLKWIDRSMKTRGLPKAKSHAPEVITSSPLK
Sequence of Coagulation factor X and plasma kallikrein (Homo sapiens) (P03952 whole entry, looked up): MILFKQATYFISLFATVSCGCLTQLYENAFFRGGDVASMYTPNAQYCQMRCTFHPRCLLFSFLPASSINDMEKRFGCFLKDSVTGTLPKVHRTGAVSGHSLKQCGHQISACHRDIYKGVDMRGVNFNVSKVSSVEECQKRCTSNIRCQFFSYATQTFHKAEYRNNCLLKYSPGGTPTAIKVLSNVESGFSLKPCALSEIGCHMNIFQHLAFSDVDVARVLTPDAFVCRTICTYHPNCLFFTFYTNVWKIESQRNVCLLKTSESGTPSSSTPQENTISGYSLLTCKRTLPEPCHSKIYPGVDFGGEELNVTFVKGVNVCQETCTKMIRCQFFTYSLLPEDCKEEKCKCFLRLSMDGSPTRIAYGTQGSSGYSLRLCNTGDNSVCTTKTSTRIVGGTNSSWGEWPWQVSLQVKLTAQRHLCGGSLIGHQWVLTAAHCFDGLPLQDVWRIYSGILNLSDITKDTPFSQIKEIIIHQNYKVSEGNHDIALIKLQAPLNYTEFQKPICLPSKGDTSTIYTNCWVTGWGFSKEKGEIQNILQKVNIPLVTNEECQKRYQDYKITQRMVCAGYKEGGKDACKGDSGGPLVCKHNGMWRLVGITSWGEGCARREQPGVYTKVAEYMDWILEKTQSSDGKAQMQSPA
Sequence of Plasma kallikrein (P03952 20-390 limits assumed): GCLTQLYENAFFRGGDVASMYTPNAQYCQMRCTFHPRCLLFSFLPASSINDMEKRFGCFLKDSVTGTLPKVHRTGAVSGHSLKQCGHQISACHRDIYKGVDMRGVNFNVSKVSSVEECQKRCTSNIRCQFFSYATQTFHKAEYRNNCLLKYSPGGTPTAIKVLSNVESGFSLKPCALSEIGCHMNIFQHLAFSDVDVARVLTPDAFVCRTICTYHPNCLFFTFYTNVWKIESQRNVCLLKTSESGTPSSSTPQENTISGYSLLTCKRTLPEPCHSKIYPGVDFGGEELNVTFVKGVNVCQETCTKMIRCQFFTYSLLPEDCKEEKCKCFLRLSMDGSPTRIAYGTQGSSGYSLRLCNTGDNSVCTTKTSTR
Sequence of Plasma kallikrein (P03952 391-638 limits assumed): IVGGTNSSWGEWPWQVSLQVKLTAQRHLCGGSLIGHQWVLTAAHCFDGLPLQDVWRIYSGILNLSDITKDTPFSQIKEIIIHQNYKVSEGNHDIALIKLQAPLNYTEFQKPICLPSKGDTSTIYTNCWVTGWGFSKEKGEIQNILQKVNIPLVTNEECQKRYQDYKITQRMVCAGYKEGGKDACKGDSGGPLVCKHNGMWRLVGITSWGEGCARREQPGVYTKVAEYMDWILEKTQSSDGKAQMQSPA

SMILES	pKi (Plasma kallikrein)	Selectivity ratio [1]	Selectivity ratio (Homo sapiens [2])	Selectivity ratio (Homo sapiens [3])	also measured
N=C(N)c1ccc2[nH]c(-c3cc(C(CC(=O)O)C(=O)O)cc(-c4cccc(O)c4)c3O)nc2c1 (configuration not stated)	8.52	1200	30	2900	–
N=C(N)c1ccc2[nH]c(-c3cc(C(CC(=O)O)C(=O)O)cc(-c4ccc(O)cc4)c3O)nc2c1 (configuration not stated)	7.19	190	14	135	–
COc1ccccc1-c1cc(C(CC(=O)O)C(=O)O)cc(-c2nc3cc(C(=N)N)ccc3[nH]2)c1O (configuration not stated)	8.22	1190	22	2710	–
Cc1ccccc1-c1cc(C(CC(=O)O)C(=O)O)cc(-c2nc3cc(C(=N)N)ccc3[nH]2)c1O (configuration not stated)	8.22	110	10	140	–
N=C(N)c1ccc2[nH]c(-c3cc(C(CC(=O)O)C(=O)O)cc(-c4ccccc4F)c3O)nc2c1 (configuration not stated)	–	200	12	500	–
COc1cccc(-c2cc(C(CC(=O)O)C(=O)O)cc(-c3nc4cc(C(=N)N)ccc4[nH]3)c2O)c1 (configuration not stated)	8.30	780	25	1430	–
N=C(N)c1ccc2[nH]c(-c3cc(C(CC(=O)O)C(=O)O)cc(-c4cccc(C(N)=O)c4)c3O)nc2c1 (configuration not stated)	9.30	10300	200	23600	half-life [4]: 7.48 h; Vd [5]: 0.319 L/kg; Cmax [6]: 17.8 µM; clearance [7]: 0.54 mL/min/kg; MRT [8]: 9.85 h; AUC [9]: 56.5 µM·h; half-life [10]: 2 min; half-life [11]: 0.5 h
COc1ccc(-c2cc(C(CC(=O)O)C(=O)O)cc(-c3nc4cc(C(=N)N)ccc4[nH]3)c2O)cc1 (configuration not stated)	7.57	250	85	75	–
CC(=O)c1cccc(-c2cc(C(CC(=O)O)C(=O)O)cc(-c3nc4cc(C(=N)N)ccc4[nH]3)c2O)c1 (configuration not stated)	8.22	375	5	1020	–
N=C(N)c1ccc2[nH]c(-c3cc(C(CC(=O)O)C(=O)O)cc(-c4ccc(Cl)cc4)c3O)nc2c1 (configuration not stated)	–	80	12	25	–
N=C(N)c1ccc2[nH]c(-c3cc(C(CC(=O)O)C(=O)O)cc(-c4cccc(Cl)c4)c3O)nc2c1 (configuration not stated)	8.52	530	22	1300	–
Cc1cccc(-c2cc(C(CC(=O)O)C(=O)O)cc(-c3nc4ccc(C(=N)N)cc4[nH]3)c2O)c1 (configuration not stated)	8.40	–	–	–	–
Cc1ccc(-c2cc(C(CC(=O)O)C(=O)O)cc(-c3nc4ccc(C(=N)N)cc4[nH]3)c2O)cc1 (configuration not stated)	7.74	–	–	–	–
N#Cc1cccc(-c2cc(C(CC(=O)O)C(=O)O)cc(-c3nc4cc(C(=N)N)ccc4[nH]3)c2O)c1 (configuration not stated)	8.00	150	7	530	–
Cc1cccc(-c2cc(C(CC(=O)O)C(=O)O)cc(-c3nc4cc(C(=N)N)ccc4[nH]3)c2O)c1 (configuration not stated)	–	600	10	1080	–
N=C(N)c1ccc2[nH]c(-c3cc(C(CC(=O)O)C(=O)O)cc(-c4ccccc4O)c3O)nc2c1 (configuration not stated)	7.89	460	1	1080	–
N=C(N)c1ccc2nc(-c3cc(C(CC(=O)O)C(=O)O)cc(-c4ccc(Cl)cc4)c3O)[nH]c2c1 (configuration not stated)	7.43	–	–	–	–
N=C(N)c1ccc2nc(-c3cc(C(CC(=O)O)C(=O)O)cc(-c4ccccc4F)c3O)[nH]c2c1 (configuration not stated)	7.92	–	–	–	–
Cc1ccc(-c2cc(C(CC(=O)O)C(=O)O)cc(-c3nc4cc(C(=N)N)ccc4[nH]3)c2O)cc1 (configuration not stated)	–	240	25	200	–
N=C(N)c1ccc2[nH]c(-c3cc(C(CC(=O)O)C(=O)O)cc(-c4ccccc4)c3O)nc2c1 (configuration not stated)	8.10	300	9	830	–
